Hits are enriched below; roughly 0.7% of the tested compounds scored in any of these assays.
N-glyco inh: blocks N-linked glycosylation in D54 reporter cells; actives 0.23% (n = 360,000); reporter increase, % at 12.5 µM; D54 ERlucT glycosylation luciferase reporter, 24 h; percent of 100 nM tunicamycin response; AID 588692;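 active = mean luciferase reporter signal, scaled so untreated is 0 and the glycosylation-blocking control 100, at or above a set limit in every replicate; inconclusive = mean reaches the limit but not every replicate does; inactive = mean below the limit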;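 note: luciferase carries N-glycosylation sites so blocking glycosylation raises the light; 0% = median of neutral control wells and 100% = median of 100 nM tunicamycin wells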
FN deposit inh: fibronectin deposition inhibition. AH1F fibroblasts, Alexa488-fibronectin deposition fluorescence, overnight. inhibition, % at 12.6 µM. actives 0.086% (n = 350,000). AID 743247;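 active = mean inhibition across replicates of 30% or more, regardless of how many single replicates reach that level; inconclusive = mean under 30% yet at least half of replicates reach 30%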;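 note: positive control wells lacked labelled fibronectin entirely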
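Measured by – fluorescence 485/525 nm · System – AH1F fibroblast monolayer, labelled fibronectin deposition · Amount – 10000 cells per well · Buffer or medium – serum-reduced DMEM (2% serum) · Doses – single dose, pinned · Also added – fluorescent fibronectin at 24 nM final · Schedule – 1 h cell attachment, overnight exposure to compound and label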
CaV13 FRET inh: Primary screen for inhibitors of IQ motif and Ca2+-dependent inactivation inhibitor domain binding in CACNA1D, Förster resonance energy transfer in living cells, …; HEK cells, CFP/YFP FRET ICDI-IQ, plate reader, 10 min; percent FRET-ratio fall versus neutral wells; inhibition, % at 12.3 µM; actives 0.098% (n = 340,000); AID 743397;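 active = mean replicate inhibition of at least 30% and at least 1% of replicates passing that level; inconclusive = only one of the two criteria is met; inactive = neither criterion is met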;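 note: 0% = median of the neutral control wells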
RAD54 branch: inhibitors of human RAD54 branch migration | RAD54 Holliday junction branch migration, FAM/BHQ fluorescence | inhibition, % at 10.4 µM | actives 0.14% (n = 360,000) | AID 602329;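 active = mean normalized replicate activity at least 40 and at least half of replicates scoring 40 or more; inconclusive = only one of the two criteria met; inactive = mean below 40 and under half of replicates reaching 40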;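 note: 0% = median of neutral control wells and 100% = median of positive control wells; inhibitors cause a drop in the FAM fluorescence signal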
RAD52 inh: inhibitors of human RAD52 DNA annealing; P43351; recombinant RAD52 DNA annealing, FRET fluorescence; inhibition, % at 18.7 µM; actives 0.46% (n = 360,000);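 active = every replicate showing at least 50% inhibition; inconclusive = mean inhibition at least 50% but not in every replicate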
Target sequence (P43351 whole entry, looked up): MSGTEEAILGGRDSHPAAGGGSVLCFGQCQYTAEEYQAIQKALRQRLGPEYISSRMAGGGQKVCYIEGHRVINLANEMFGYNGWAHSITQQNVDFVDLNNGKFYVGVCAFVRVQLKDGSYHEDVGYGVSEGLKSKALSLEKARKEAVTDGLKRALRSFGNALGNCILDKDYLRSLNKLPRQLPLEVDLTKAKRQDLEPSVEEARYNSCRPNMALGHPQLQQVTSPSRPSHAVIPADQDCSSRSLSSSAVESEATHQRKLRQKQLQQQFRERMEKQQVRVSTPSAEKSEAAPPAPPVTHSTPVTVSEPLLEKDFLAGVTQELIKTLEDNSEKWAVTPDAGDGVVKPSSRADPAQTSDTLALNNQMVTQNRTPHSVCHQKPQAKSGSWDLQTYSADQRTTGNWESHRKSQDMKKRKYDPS
* hit, by the source's call; u = inconclusive; x = no result shown; + = active, no number; ! = not active in a repeat.

SMILES | N-glyco inh | FN deposit inh | CaV13 FRET inh | RAD54 branch | RAD52 inh
O=C(NC[C@@H]1[C@H](c2ccccc2)[C@@H](CO)N1C(=O)Cc1ccncc1)C1CCC1 | x | x | x | 2.2 | -5.2
CC(C)CCNC(=O)CCCOc1cc(=O)n(C)c2ccccc12 | 30.6* | -0.6 | -3.0 | 3.1 | -16.2
CCOC(=O)c1c(NC(=O)CSc2ncccn2)sc2c1CCN(Cc1ccccc1)C2 | -4.9 | -6.2 | 36.0* | x | 20.9
O=C(Nc1cc(F)ccc1F)N1CCCCN2[C@@H](CO)[C@@H](c3ccc(C4=CCCCC4)cc3)[C@@H]2C1 | x | -1.3 | x | -0.2 | 54.4*
Cn1c(=O)[nH]c(=O)c2c1nc(N/N=C/c1ccncc1)n2Cc1ccc(F)cc1 | 19.1 | -16.2 | 2.1 | u | -1.4
Cc1cccc(/C=C/c2onc(C)c2[N+](=O)[O-])n1 | x | -0.8 | -5.3 | x | -6.2
CN1C(=O)c2cc(NC(=O)Nc3ccc(Cl)cc3)ccc2OC[C@@H]2O[C@@H](CC(=O)NCCN3CCCCC3)CC[C@H]21 | x | 2.7 | x | 10.3 | 52.6*
CC(C)NC(=O)N(C)C[C@H]1Oc2ccc(NC(=O)C3CCCCC3)cc2CC(=O)N([C@H](C)CO)C[C@H]1C | x | x | x | 17.6 | 1.9
COc1ccc(NC(=O)N(C)C[C@H]2Oc3ccc(NC(=O)Nc4ccccc4)cc3C(=O)N([C@@H](C)CO)C[C@@H]2C)cc1 | x | x | x | 12.4 | -10.3
COc1ccccc1CNc1nc(NCc2cnc(C)cn2)c2sccc2n1 | -1.6 | 35.2* | -3.3 | -1.9 | -8.4
C/C=C/c1cnc2c(c1)C(=O)N([C@@H](C)CO)C[C@H](C)[C@H](CN(C)C(=O)Nc1c(C)noc1C)O2 | x | x | x | 4.3 | -9.2
Cc1ccc(Sc2c(CO)c(-c3ccccc3)nn2C)cc1 | 28.9* | -14.6 | -6.6 | x | -2.8
CCC(=O)N1CC2(CCN(C(=O)NC(C)C)CC2)c2c(n(C)c3cc(OC)ccc23)[C@H]1CO | x | x | x | x | 2.8
COc1cc(Nc2c3c(nc4ccccc24)CCC3)cc(OC)c1OC | 48.6* | 8.6 | -19.2 | 10.9 | 7.7
C[C@@H]1CN([C@@H](C)CO)C(=O)Cc2cc(NC(=O)Nc3ccc(C(F)(F)F)cc3)ccc2O[C@@H]1CN(C)Cc1ccc(Oc2ccccc2)cc1 | x | x | x | -1.7 | 4.5
O=C(Nc1ccc2oc(-c3cccnc3)nc2c1)c1ccc([N+](=O)[O-])o1 | 34.9* | 4.5 | -15.5 | x | -14.9
COc1ccc2c(c1)[C@H]1[C@H](CO2)[C@H](c2ccccc2)[C@]2(C)C(=O)Nc3ccc(Br)cc3C(=O)N12 | 40.8* | 8.1 | -11.6 | -1.4 | -31.0
CC(C)(C)S(=O)(=O)N1C[C@H]2CC/C=C\C/C(c3ccccc3)=C\2[C@@H]1CCO | 38.0* | 13.4 | -6.8 | 0.6 | -4.3
O=C(C=Cc1ccccc1O)c1ccccc1O | 33.2* | -0.9 | -6.0 | 1.0 | 3.9
C/C=C/c1ccccc1[C@H]1[C@H](C#N)N(C(=O)c2cccnc2)[C@H]1CO | x | -4.0 | x | x | -8.9
N#C[C@@H]1[C@@H](c2ccc(-c3cccc(F)c3)cc2)[C@@H](CO)N1C(=O)NC1CCCCC1 | x | -4.7 | x | x | -109.4
COc1ccc(Cl)cc1NC(=O)CSc1nc(N2CCOCC2)nc(N2CCOCC2)n1 | -2.8 | 4.5 | -3.1 | -5.7 | -8.4
COc1ccccc1NC(=O)N1CCCCN2[C@@H](CO)[C@@H](c3ccc(-c4ccccc4)cc3)[C@@H]2C1 | x | x | x | -0.2 | 50.4*
COc1ccc2c(c1)[C@H]1[C@H](CO2)[C@H](c2ccccc2)[C@]2(C)C(=O)Nc3ccccc3C(=O)N12 | 66.6* | 6.3 | -5.3 | -0.5 | -6.3
O=S(=O)(c1ccccc1)N1CC2(C1)[C@H](c1ccccc1)[C@H](CO)N2CCC(F)(F)F | x | 8.9 | x | x | -17.4
SMILES | N-glyco inh | FN deposit inh | CaV13 FRET inh | RAD54 branch | RAD52 inh
COc1cccc(S(=O)(=O)Nc2ccc3c(c2)C(=O)N(C)[C@@H]2CC[C@@H](CC(=O)O)O[C@H]2CO3)c1 | x | -4.2 | x | 2.6 | x
Cc1cccn2c(=O)c3cc(C(=O)NCCN4CCOCC4)n(C)c3nc12 | -3.5 | 2.0 | -5.0 | 16.4 | -37.4
CC(C)Nc1ccc(C(CC(N)=O)NC(=O)Cc2ccc(Cl)cc2)cc1[N+](=O)[O-] (stereo not drawn) | 41.0* | -0.2 | -10.0 | -9.6 | -135.5
CN(C)/N=C/C=C1\CCC/C(=C\c2ccc(F)c(F)c2)C1=O | 32.3* | 16.9 | -5.4 | x | -36.9
CC(C)Oc1ccccc1/C=N/NC(=O)c1ccc(F)cc1 | 0.2 | 5.7 | -2.2 | 1.5 | x
C=CCN1C(=S)CC(c2ccccc2)=Nc2ccccc21 | 0.3 | -4.4 | 63.5* | -0.8 | -5.4
CCN1CCCC1CNC(=O)c1ccc2c(c1)NC(=O)/C(=C\c1ccccc1Cl)S2 (stereo not drawn) | -5.3 | 2.2 | -11.9 | 10.6 | -45.1
Cc1ccc(S(=O)(=O)N2[C@@H]3CNC[C@H]2C3c2ccc(-c3cccc(C#N)c3)cc2)cc1 (stereo partly drawn) | x | -1.4 | x | x | 52.7*!
Cc1ccc(-n2cccn2)c([C@@H]2C[C@H]3CN(C)C(=O)[C@]34CCCN24)c1 | 1.2 | -1.9 | 10.4 | x | -19.2
O=C(O)c1[nH]c2ccccc2c1C(c1ccccc1)c1c(C(=O)O)[nH]c2ccccc12 | 2.5 | 9.1 | 0.0 | 0.7 | -12.7
COc1ccc(S(=O)(=O)N2CCC3(CC2)CN(Cc2ccccc2OC)[C@@H](CO)c2[nH]c4cc(OC)ccc4c23)cc1 | x | x | x | x | 52.2*
Cc1ccccc1S(=O)(=O)N1[C@@H]2CNC[C@H]1C2c1ccc(/C=C/c2ccccc2)cc1 (stereo partly drawn) | x | -0.3 | x | x | 51.2*!
COC1=CC(=O)c2c(ccc3ncnc(N)c23)C1=O | -20.4 | 31.2* | -2.0 | x | 0.8
COc1ccc2c(c1)OC[C@H]1[C@H]2N2C(=O)c3cc(Br)ccc3NC(=O)[C@@]2(C)[C@H]1c1ccccc1 | 35.6* | x | x | 3.4 | x
Cc1ccc(S(=O)(=O)Nc2ccc3c(c2)C(=O)N([C@@H](C)CO)C[C@H](C)[C@@H](CN(C)Cc2ccc(C(F)(F)F)cc2)OCCCC[C@@H](C)O3)cc1 | x | -7.0 | x | -2.1 | -32.5
Cc1ccc(S(=O)(=O)N2CC3(C)CN(S(=O)(=O)c4ccc(C)cc4)CC(C)(C2)C3=O)cc1 | 1.4 | 33.6* | -3.2 | -8.3 | x
CC1CN(C(=O)c2cc(-c3ccncc3)nc3ccccc23)CC(C)O1 (stereo not drawn) | 45.0* | -5.0 | -5.9 | 3.5 | -13.0
O=C(C1CCCC1)N1CC[C@@H]2[C@H](CO)Nc3ccc(C4=CCCCC4)cc3[C@@H]21 | x | -1.3 | x | x | 21.4
O=C(Nc1ccc(Cl)cc1)N1CCN(c2ccc3nnc(-c4ccc(F)cc4)n3n2)CC1 | 99.7* | 0.4 | -3.4 | -0.4 | x
O=C(c1cccc(Cl)c1)N1CCC(=O)N(C(COCc2ccccc2)Cc2ccccc2)CC1 (stereo not drawn) | -0.4 | 1.4 | 55.3* | -6.5 | -6.9
O=C(C[C@@H]1C=C[C@H](NC(=O)C2CC2)[C@@H](CO)O1)NCCCN1CCOCC1 | x | x | x | 3.8 | 3.4
COc1ccc(C(=O)NC2CCCCC2)cc1S(=O)(=O)N1CCOCC1 | -0.6 | 10.5 | -2.4 | -1.0 | 2.4

Bioassay records from PubChem BioAssay.
